Bioassay records deposited in PubChem by The Scripps Research Institute Molecular Screening Center.
PLC-gamma1 inh: inhibitors of human phospholipase C gamma1 | purified PLC-gamma1, fluorogenic substrate, fluorescence | inhibition, % at 12.2 µM | hit rate 0.84% among 370,000 | AID 720700; in the data active = inhibition above about 9.5%
procasp3 activ: activators of human procaspase-3; P42574; recombinant procaspase-3 D3A, Ac-DEVD-pNA absorbance 405 nm; activation, % at 8.5 µM; hit rate 0.11% among 330,000; AID 463141;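 active = activation above the mean of all tested compounds plus 3 SD, cut at about 21% in these data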;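 also: 0% = DMSO alone and 100% = DMSO wells spiked with extra 5 µM PC-3 D3A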
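material = Procaspase-3 D3A mutant | probe or stimulus = Ac-DEVD-pNA | compound = single dose, 8.5 µM nominal compound, 0.8% DMSO | timing = 1 h preincubation, 2 h reaction | measured by = 405 nm absorbance of p-nitroaniline, reads at 0 and 120 min | benchmarks = DMSO-only low control, 5 µM PC-3 D3A high control | repeats = singlicate, each compound tested once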
PLC-beta3 inh: inhibitors of human phospholipase C beta3; hit rate 0.18% among 370,000; inhibition, % at 12.2 µM; Purified PLC-beta3, fluorogenic substrate, fluorescence;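 also: 0% = median of compound wells on plate and 100% = full blocker control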
HGIII-sPLA2 inh: Blocks human group III sPLA2 activity. inhibition, % at 12.2 µM. QFRET BODIPY PC-A2 liposome hydrolysis, fluorescence. Q9NZ20. hit rate 0.56% among 370,000;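 active = inhibition above mean plus 3 SD of compounds lying within the high and low control bounds, cut at about 19% in these data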;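 also: 0% = median of test compound wells and 100% = no enzyme DMSO wells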
Target sequence (Q9NZ20 whole entry, looked up): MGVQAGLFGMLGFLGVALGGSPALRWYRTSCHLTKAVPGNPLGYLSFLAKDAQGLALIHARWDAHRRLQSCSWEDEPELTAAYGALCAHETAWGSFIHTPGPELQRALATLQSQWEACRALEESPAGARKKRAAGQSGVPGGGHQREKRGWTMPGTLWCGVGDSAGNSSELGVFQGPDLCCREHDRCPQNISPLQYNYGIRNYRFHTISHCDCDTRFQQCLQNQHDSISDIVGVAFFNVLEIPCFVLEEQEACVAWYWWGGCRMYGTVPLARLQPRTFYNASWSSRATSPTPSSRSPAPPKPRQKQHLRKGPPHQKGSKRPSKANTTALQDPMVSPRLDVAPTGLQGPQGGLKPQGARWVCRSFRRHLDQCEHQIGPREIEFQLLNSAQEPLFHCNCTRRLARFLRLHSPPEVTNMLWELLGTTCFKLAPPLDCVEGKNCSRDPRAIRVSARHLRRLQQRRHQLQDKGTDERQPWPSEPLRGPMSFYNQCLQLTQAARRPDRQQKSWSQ
procasp7 counter: counter-screen for procaspase-3 activators: activators of human procaspase-7; recombinant procaspase-7, Ac-DEVD-pNA absorbance 405 nm; D23A/D198A/D206A triple mutant, cannot self-cleave; scale: DMSO 0, 5 µM enzyme 100; AID 463210; hit rate 0.093% among 330,000; activation, % at 8.5 µM;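 active = percent activation above the screen-wide mean plus 3 SD, cut at about 25% in these data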
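Assay system: Uncleavable procaspase-7 mutant enzyme / Input: 2 µM procaspase-7 mutant as dispensed / Dosing: single nominal 8.5 µM compound dose, 0.8% DMSO final / Timing: 1 h enzyme–compound preincubation and 2 h substrate reaction, both 25 °C / Detection: p-Nitroaniline absorbance at 405 nm, read at 0 and 120 min / Replication: singlicate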
PLCg1 ctr: inhibits human PLC-gamma1 in PLC-beta3 counter-screen | inhibition, % at 12.3 µM | hit rate 3.1% among 3,300 | shares compounds with PLC-gamma1 inh | AID 743258 | purified PLC-gamma1, fluorogenic substrate, fluorescence; in the data active = inhibition above about 9.5%
PLCb3 confirm: human PLC-beta3 inhibition, confirmation; shares compounds with PLC-gamma1 inh; purified PLC-beta3, fluorogenic substrate fluorescence; inhibition, % at 12.3 µM; hit rate 1% among 3,300
An asterisk follows results filed as active. Most compounds without a hit are left out; they make up all but 1.6% or so of the library. Rule as the data show it, unless noted: active = inhibition above about 11%; inactive = the rest.

What do the screens show for `CCOC(=O)CSc1nnnn1-c1cc(OC)c(Cl)cc1OC`?
PLC-gamma1 inh: 9.8*; procasp3 activ: -0.7; PLC-beta3 inh: 1.2; HGIII-sPLA2 inh: 4.0; procasp7 counter: -7.1; PLCg1 ctr: -4.4; PLCb3 confirm: -2.0

What do the screens show for `COc1ccc(-c2noc3c2-c2nc(-c4ccccc4C)sc2CC3)cc1`?
PLC-gamma1 inh: 0.3; procasp3 activ: -11.7; PLC-beta3 inh: 0.2; HGIII-sPLA2 inh: 0.4; procasp7 counter: -23.1

What do the screens show for `COc1ccc(COC[C@H](C)N2C[C@@H](C)[C@H](CN(C)S(=O)(=O)c3ccc(F)cc3)OCCCC[C@H](C)Oc3ccc(NC(=O)Nc4ccccc4)cc3C2=O)cc1`?
PLC-gamma1 inh: -1.1; PLC-beta3 inh: -3.0; HGIII-sPLA2 inh: -3.1

What do the screens show for `O=C(O)CC(C(=O)O)C(c1ccccc1)c1ccccc1` (stereo unspecified)?
PLC-gamma1 inh: 3.5; PLC-beta3 inh: -1.0; HGIII-sPLA2 inh: 5.1

What do the screens show for `CCOCCCN(CCC#N)C(=O)C1CCN(S(=O)(=O)c2ccc(-n3cnnn3)cc2)CC1`?
PLC-gamma1 inh: -0.8; procasp3 activ: 2.1; PLC-beta3 inh: -1.1; HGIII-sPLA2 inh: 2.8; procasp7 counter: 4.5

What do the screens show for `CC(C)NC(=O)C1(C)CCN1C/C=C/c1ccccc1` (stereo unspecified)?
PLC-gamma1 inh: 12.4*; PLC-beta3 inh: 7.3; HGIII-sPLA2 inh: 2.7; PLCg1 ctr: -7.8; PLCb3 confirm: -5.9

Results for S=c1[nH]nc(-c2ccc(Cl)cc2)n1Cc1ccccc1 ?
PLC-gamma1 inh: -7.3; procasp3 activ: -19.4; PLC-beta3 inh: -5.1; HGIII-sPLA2 inh: 16.9; procasp7 counter: -20.6

Results for CCOC(=O)c1ccc(NC(=O)N2CCN(S(C)(=O)=O)CC2)cc1 ?
PLC-gamma1 inh: 12.1*; procasp3 activ: 0.2; PLC-beta3 inh: 4.4; HGIII-sPLA2 inh: 8.3; procasp7 counter: -9.5; PLCg1 ctr: -7.4; PLCb3 confirm: -3.4

How did O=C(NCC1CCCO1)c1cnn2c1NC(c1ccccc1)CC2C(F)(F)F (stereo unspecified) do in these assays?
PLC-gamma1 inh: 12.1*; procasp3 activ: 1.5; PLC-beta3 inh: 9.8; HGIII-sPLA2 inh: -2.6; procasp7 counter: 4.8; PLCg1 ctr: -7.6; PLCb3 confirm: -7.5

Results for CC(C)Cn1cc(-c2cccc3nccn23)cn1 ?
PLC-gamma1 inh: -55.3; PLC-beta3 inh: -70.5; HGIII-sPLA2 inh: -4.3

What do the screens show for `O=C(N/C(=C\c1ccccc1)C(=O)N1CCCCCC1)c1ccccc1`?
PLC-gamma1 inh: 9.6*; procasp3 activ: -2.5; PLC-beta3 inh: 0.4; HGIII-sPLA2 inh: 9.1; procasp7 counter: 5.8; PLCg1 ctr: -2.9; PLCb3 confirm: -0.6

Results for CCNC(=S)N/N=C/c1ccc(OCC(=O)Nc2ccc(OC)cc2)c(OC)c1 ?
PLC-gamma1 inh: 15.6*; procasp3 activ: 3.8; PLC-beta3 inh: 16.7*; HGIII-sPLA2 inh: -4.3; procasp7 counter: 2.2; PLCg1 ctr: 5.3; PLCb3 confirm: -0.8

How did O=Cc1c(-c2ccc(F)cc2)nc2ccccn12 do in these assays?
PLC-gamma1 inh: 10.8*; procasp3 activ: -1.2; PLC-beta3 inh: 0.8; HGIII-sPLA2 inh: 4.6; procasp7 counter: 8.1; PLCg1 ctr: -6.3; PLCb3 confirm: -0.3

Results for O=C(C[C@@H]1C[C@@H]2c3cc(NC(=O)C4CCC4)ccc3O[C@@H]2[C@@H](CO)O1)NCc1ccc(Cl)cc1 ?
PLC-gamma1 inh: 1.9; PLC-beta3 inh: -0.1; HGIII-sPLA2 inh: 6.8

How did CN(C)S(=O)(=O)NC(c1ccccc1)c1ccccc1 do in these assays?
PLC-gamma1 inh: 12.2*; procasp3 activ: -1.9; PLC-beta3 inh: 6.6; HGIII-sPLA2 inh: -0.4; procasp7 counter: -8.1; PLCg1 ctr: -3.9; PLCb3 confirm: 0.8

How did O=C1CCC(=O)N1c1ccc(CSc2nc3ccccc3[nH]2)cc1 do in these assays?
PLC-gamma1 inh: 10.8*; procasp3 activ: -4.6; PLC-beta3 inh: 3.0; HGIII-sPLA2 inh: -3.6; procasp7 counter: -28.5; PLCg1 ctr: -9.0; PLCb3 confirm: -3.3

What do the screens show for `Cc1cccnc1NC(=S)NCCc1ccccc1`?
PLC-gamma1 inh: 3.0; procasp3 activ: 9.2; PLC-beta3 inh: -7.3; HGIII-sPLA2 inh: 16.3; procasp7 counter: -6.4

Results for O=C(Nc1nc(COc2ccccc2)cs1)C12CC3CC(CC(C3)C1)C2 ?
PLC-gamma1 inh: 9.1; procasp3 activ: -0.1; PLC-beta3 inh: 11.2*; HGIII-sPLA2 inh: -2.7; procasp7 counter: 4.9; PLCg1 ctr: 7.5; PLCb3 confirm: 8.6

Results for N=C(N)SCc1cn(-c2ccccc2)nc1-c1ccc(Br)cc1 ?
PLC-gamma1 inh: 9.5*; PLC-beta3 inh: 4.9; HGIII-sPLA2 inh: 12.2; PLCg1 ctr: 7.2; PLCb3 confirm: 1.3

Results for CCn1nc(C)cc1-c1nnc(Sc2ncc([N+](=O)[O-])s2)n1C ?
PLC-gamma1 inh: 3.3; procasp3 activ: -23.5; PLC-beta3 inh: 3.8; HGIII-sPLA2 inh: -0.4; procasp7 counter: -27.1

How did O=C(NCc1ccccc1)C1c2ccccc2Oc2ccccc21 do in these assays?
PLC-gamma1 inh: 7.3; procasp3 activ: 6.6; PLC-beta3 inh: -3.5; HGIII-sPLA2 inh: -11.6; procasp7 counter: -3.5

How did CC(OC(=O)CCCCCN=C1NS(=O)(=O)c2ccccc21)C(=O)Nc1cc(Cl)cc(Cl)c1 (stereo unspecified) do in these assays?
PLC-gamma1 inh: 9.7*; procasp3 activ: -1.9; PLC-beta3 inh: 5.7; HGIII-sPLA2 inh: -52.9; procasp7 counter: 1.7; PLCg1 ctr: 1.4; PLCb3 confirm: 0.0

How did COc1cccc(-c2cccc(NC(=O)C3CCN(Cc4ccon4)CC3)c2)c1 do in these assays?
PLC-gamma1 inh: 2.6; procasp3 activ: 4.1; PLC-beta3 inh: 5.6; HGIII-sPLA2 inh: -0.6; procasp7 counter: 9.7

What do the screens show for `CN(Cc1nc2ccccc2c(=O)[nH]1)C(=O)c1cccc(S(=O)(=O)N2CCc3ccccc32)c1`?
PLC-gamma1 inh: -1.5; procasp3 activ: 16.6; PLC-beta3 inh: -3.3; HGIII-sPLA2 inh: -15.0; procasp7 counter: 2.3

How did CC(C)NC(=O)CC1C(=O)N(Cc2ccccc2)C(C)c2nc3ccccc3n21 (stereo unspecified) do in these assays?
PLC-gamma1 inh: 12.9*; procasp3 activ: 0.7; PLC-beta3 inh: 4.1; HGIII-sPLA2 inh: 6.9; procasp7 counter: 7.8; PLCg1 ctr: -2.3; PLCb3 confirm: -0.6

What do the screens show for `COCCCOc1cc(NCc2ccccc2)c2ncn(C(C)C)c2c1`?
PLC-gamma1 inh: 5.3; procasp3 activ: -2.6; PLC-beta3 inh: 7.5; HGIII-sPLA2 inh: 10.4; procasp7 counter: 6.7

How did Cc1ccccc1NS(=O)(=O)c1cc(S(C)(=O)=O)ccc1C do in these assays?
PLC-gamma1 inh: 0.8; procasp3 activ: 1.3; PLC-beta3 inh: 2.0; HGIII-sPLA2 inh: -4.7; procasp7 counter: 5.8

Results for CCOc1ccccc1NC(=O)C1CCCN(S(=O)(=O)c2ccc3c(c2)CCCN3C(C)=O)C1 (stereo unspecified) ?
PLC-gamma1 inh: 0.0; PLC-beta3 inh: 5.8; HGIII-sPLA2 inh: -8.4
